Screening data deposited in PubChem BioAssay by Broad Institute.
GASC1 inh: KDM4C (human) demethylase inhibition; AID 720574; Q9H3R0; 96,000 tested, 0.15% active; inhibition, % at 12.5 µM; GST-KDM4C 2-372, H3K9me3 peptide, LANCE TR-FRET;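 active means mean replicate inhibition above about 25%, with at least 55% of replicates also reaching it, limit read from the data, passing the limit was not always enough; inconclusive means only one of those two conditions met; inactive means neither condition met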
Target sequence (Q9H3R0 2-372 limits assumed): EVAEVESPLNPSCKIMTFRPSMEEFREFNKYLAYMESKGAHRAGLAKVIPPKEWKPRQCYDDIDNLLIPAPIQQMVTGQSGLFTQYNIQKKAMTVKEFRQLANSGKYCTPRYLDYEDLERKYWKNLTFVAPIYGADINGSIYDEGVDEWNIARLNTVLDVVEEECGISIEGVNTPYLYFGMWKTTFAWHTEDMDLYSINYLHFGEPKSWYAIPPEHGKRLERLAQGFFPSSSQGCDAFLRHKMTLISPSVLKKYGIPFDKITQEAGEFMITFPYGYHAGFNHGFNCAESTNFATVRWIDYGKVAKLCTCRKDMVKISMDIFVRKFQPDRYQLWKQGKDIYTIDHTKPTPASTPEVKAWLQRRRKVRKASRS
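Compound: one test concentration per compound; Material: GST-GASC-1 enzyme fragment 2-372; Amount: GASC-1 enzyme at 10 nM final in reaction; Also added: H3K9me3 peptide substrate, Fe(II), 2-oxoglutarate; Technique: LANCE TR-FRET; Times: 30 min demethylation and 1 h detection at room temperature.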
T cruzi growth-1: blocks T. cruzi growth in NIH3T3 culture. T. cruzi beta-gal in NIH3T3, GalScreen luminescence, 90 h. inhibition, % at 8.34 µM. 77,000 tested, 5.9% active;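 active means mean inhibition above about 93%, with at least 55% of replicates each passing it, limit read from the data, passing the limit was not always enough; inconclusive means only one of those two conditions holds; inactive means neither condition holds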
IDH1 mut inh: blocks human IDH1 R132H reductase activity. O75874. 70,000 tested, 0.18% active. diaphorase/resazurin fluorescence, 60 min. inhibition, % at 10 µM; in the data active means inhibition above about 34%; inconclusive means no clear call, values can overlap the other calls; inactive means below about 11%
Target sequence (O75874 whole entry R132H): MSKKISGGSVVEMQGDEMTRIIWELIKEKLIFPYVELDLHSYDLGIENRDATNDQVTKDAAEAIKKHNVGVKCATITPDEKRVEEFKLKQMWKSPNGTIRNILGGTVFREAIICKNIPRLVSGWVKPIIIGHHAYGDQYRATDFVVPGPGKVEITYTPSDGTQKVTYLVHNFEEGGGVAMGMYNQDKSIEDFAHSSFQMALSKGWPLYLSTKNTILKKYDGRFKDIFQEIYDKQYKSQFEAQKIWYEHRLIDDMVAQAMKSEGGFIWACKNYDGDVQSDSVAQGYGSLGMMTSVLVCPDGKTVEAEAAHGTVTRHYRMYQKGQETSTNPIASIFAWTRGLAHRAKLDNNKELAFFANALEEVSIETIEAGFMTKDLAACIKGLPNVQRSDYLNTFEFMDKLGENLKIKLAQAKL
T cruzi growth-2: Trypanosoma cruzi proliferation inhibition; shares compounds with T cruzi growth-1; T. cruzi beta-gal in NIH3T3, GalScreen luminescence, 90 h; inhibition, % at 8.35 µM; 5,600 tested, 72% active;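 active means mean replicate inhibition above about 95% and at least 55% of replicates individually reaching it, limit read from the data; inconclusive means only one of the two criteria is met; inactive means neither criterion is met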
T cruzi growth-3: blocks T. cruzi growth in NIH3T3 host cells; shares compounds with T cruzi growth-1; inhibition, % at 2.09 µM; 5,600 tested, 21% active; T. cruzi beta-gal in NIH3T3, GalScreen luminescence, 90 h;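 active means mean inhibition above about 95%, with at least 55% of replicates also reaching it, limit read from the data; inconclusive means meets just one of the two conditions; inactive means meets neither condition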
NIH3T3 tox: kills mouse NIH/3T3 fibroblasts | cytotoxicity (signal decrease), % at 8.35 µM | 5,600 tested, 14% active | shares compounds with T cruzi growth-1 | NIH/3T3 viability, CellTiter-Glo ATP luminescence, 90 h;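 active means mean signal decrease across replicates above about 35% based on untreated-well scatter, with enough replicates individually passing, limit read from the data; inconclusive means no rule stated though some were filed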
3T3 cytotox 2: cytotoxicity in mouse NIH/3T3 fibroblasts | shares compounds with T cruzi growth-1 | NIH/3T3 viability, CellTiter-Glo ATP luminescence, 90 h | inhibition, % at 24.9 µM | 5,600 tested, 56% active;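 active means mean loss of cell viability signal at or above a set limit, and enough replicates individually reaching it; inconclusive means meets only the mean limit or only the replicate share; inactive means meets neither condition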
Each line names hits and unclear results; the compound was inactive in the other large screens (follow-up assays come after a bar, where shown); ! = not confirmed by another sample. This is one part of a sample in which hits are shown more often than they occur.

O=C(CSc1nc2ccccc2c(=O)n1-c1ccc(Cl)cc1)Nc1ccccc1[N+](=O)[O-]	none (no result: GASC1 inh, T cruzi growth-1)
CC=Cc1ccc2n(c1=O)C[C@@H]1[C@@H](CO)[C@H](C(=O)NCc3ccccn3)[C@H]2N1CC1CC1 (mixture of isomers)	none (no result: IDH1 mut inh)
CCn1c(SCC(=O)N2CCc3ccccc32)nnc1-c1ccc([N+](=O)[O-])cc1	none (no result: GASC1 inh, T cruzi growth-1)
O=C(CSc1nc2c(c(-c3ccccc3)n1)CCCCC2)N1N=CCC1c1ccccc1 (stereo unspecified)	none (no result: GASC1 inh, T cruzi growth-1)
O=C(C1CC1)N1CCCCN2[C@H](CO)[C@H](c3ccc(C#CC4CC4)cc3)[C@@H]2C1	none (no result: GASC1 inh, IDH1 mut inh)
COc1ccc(-c2ccc3c(c2)O[C@H](CN(C)C(=O)Nc2ccccc2F)[C@H](C)CN([C@@H](C)CO)S3(=O)=O)cc1	T cruzi growth-1 96 | T cruzi growth-2 105 | T cruzi growth-3 inactive | NIH3T3 tox inactive | 3T3 cytotox 2 72
C[C@@H]1CN([C@@H](C)CO)C(=O)c2cc(C#CC3CCCCC3)cnc2O[C@@H]1CN(C)S(=O)(=O)c1cccc(F)c1	none (no result: T cruzi growth-1)
Cc1ccc(S(=O)(=O)Nc2ccc3c(c2)C(=O)N([C@@H](C)CO)C[C@@H](C)[C@@H](CN(C)C(=O)Nc2ccc(C(F)(F)F)cc2)OCCCC[C@@H](C)O3)cc1	T cruzi growth-1 98 | T cruzi growth-2 104 | T cruzi growth-3 112 | NIH3T3 tox inactive | 3T3 cytotox 2 inactive
CO[C@@H]1CN(C)C(=O)c2ccc(NC(=O)c3nc4ccccc4s3)cc2OC[C@@H](C)N(Cc2cccnc2)C[C@H]1C	none (no result: IDH1 mut inh)
N#C[C@H]1[C@@H](c2ccc(C#CC3CC3)cc2)[C@H](CO)N1S(=O)(=O)c1ccccc1	T cruzi growth-1 101 (no result: IDH1 mut inh) | T cruzi growth-2 98 | T cruzi growth-3 113 | NIH3T3 tox inconclusive | 3T3 cytotox 2 53
Cc1noc(C)c1S(=O)(=O)Nc1ccc2c(c1)C(=O)N([C@H](C)CO)C[C@@H](C)[C@@H](CN(C)Cc1ccc3c(c1)OCO3)OCCCC[C@H](C)O2	T cruzi growth-1 104 (no result: IDH1 mut inh) | T cruzi growth-2 110 | T cruzi growth-3 inactive | NIH3T3 tox inactive | 3T3 cytotox 2 34
C[C@@H]1CCCCO[C@@H](CN(C)Cc2ccc3c(c2)OCO3)[C@@H](C)CN([C@@H](C)CO)C(=O)c2cc(NC(=O)Nc3ccc(C(F)(F)F)cc3)ccc2O1	T cruzi growth-1 inconclusive (no result: IDH1 mut inh) | T cruzi growth-2 98 | T cruzi growth-3 114 | NIH3T3 tox inconclusive | 3T3 cytotox 2 57
Cc1ccc(S(=O)(=O)N2C[C@@H](O)COC[C@H]3O[C@H](CC(=O)NCc4ccc(Cl)c(Cl)c4)CC[C@@H]32)cc1	none (no result: IDH1 mut inh)
Cc1noc(C)c1S(=O)(=O)Nc1ccc2c(c1)C(=O)N([C@@H](C)CO)C[C@@H](C)[C@H](CN(C)Cc1ccc(C(F)(F)F)cc1)OCCCC[C@@H](C)O2	T cruzi growth-1 108 (no result: IDH1 mut inh) | T cruzi growth-2 103 | T cruzi growth-3 116 | NIH3T3 tox inactive | 3T3 cytotox 2 105
C[C@@H]1CN([C@@H](C)CO)C(=O)CCCn2nncc2CO[C@@H]1CN(C)C(=O)NC1CCCC1	T cruzi growth-1 inconclusive | T cruzi growth-2 inactive | T cruzi growth-3 inactive | NIH3T3 tox inactive | 3T3 cytotox 2 inactive
C[C@@H]1CCCCO[C@H](CN(C)Cc2ccc(C(F)(F)F)cc2)[C@@H](C)CN([C@@H](C)CO)C(=O)c2cc(NC(=O)Nc3ccc(F)cc3)ccc2O1	none
CN1C(=O)c2cc(NC(=O)C3CC3)ccc2OC[C@H]2O[C@@H](CC(=O)O)CC[C@@H]21	GASC1 inh 44.3 (no result: T cruzi growth-1, IDH1 mut inh)
C/C=C/c1ccc2c(c1)O[C@@H](CN(C)Cc1cccnc1)[C@H](C)CN([C@@H](C)CO)S2(=O)=O	T cruzi growth-1 105.7 | T cruzi growth-2 101.0 | T cruzi growth-3 inactive | NIH3T3 tox 38.2 | 3T3 cytotox 2 69.6
CC(C)c1cc(C(=O)N2CCOCC2)c(NC(=O)c2cc(-c3cccnc3)nc3ccc(Br)cc23)s1	none (no result: GASC1 inh, T cruzi growth-1)
CC(C)C#Cc1ccc2c(c1)O[C@@H](CN(C)C(=O)Nc1ccccc1)[C@@H](C)CN([C@@H](C)CO)S2(=O)=O	none (no result: T cruzi growth-1, IDH1 mut inh)
Cn1nnnc1SCC(=O)Nc1ccc(F)cc1	none (no result: GASC1 inh, T cruzi growth-1)
COc1ccc(NC(=O)Nc2ccc3c(c2)CC(=O)N([C@H](C)CO)C[C@H](C)[C@@H](CN(C)C(=O)Nc2ccccc2)O3)cc1	none (no result: T cruzi growth-1)
C[C@H]1CN([C@@H](C)CO)C(=O)c2cccc(NS(=O)(=O)c3cn(C)cn3)c2O[C@H]1CN(C)Cc1ccc(C(=O)O)cc1	none (no result: IDH1 mut inh)
CN1C(=O)c2cc(NC(=O)C3CC3)ccc2OC[C@@H]2O[C@@H](CC(=O)O)CC[C@@H]21	none (no result: T cruzi growth-1, IDH1 mut inh)
COc1cc(NC(=S)NC(=O)C(C)Oc2ccc(Cl)cc2Cl)c(OC)cc1Cl (stereo unspecified)	none (no result: GASC1 inh, T cruzi growth-1)
CN1C(=O)c2cc(NC(=O)c3cccc(Cl)c3)ccc2OC[C@H]2O[C@@H](CC(=O)NC3CCCCC3)CC[C@H]21	T cruzi growth-1 106.7 (no result: IDH1 mut inh) | T cruzi growth-2 103.6 | T cruzi growth-3 inactive | NIH3T3 tox inactive | 3T3 cytotox 2 37.7
CC(C)NC(=O)N(C)C[C@@H]1Oc2cc(C#Cc3ccccn3)ccc2S(=O)(=O)N([C@@H](C)CO)C[C@@H]1C	T cruzi growth-1 inconclusive | T cruzi growth-2 inactive | T cruzi growth-3 inactive | NIH3T3 tox inactive | 3T3 cytotox 2 inactive
CN1c2ccc(-c3ccccc3F)cc2[C@H]2[C@H](CCN2S(=O)(=O)c2ccc(F)cc2)[C@@H]1CO	T cruzi growth-1 113 (no result: IDH1 mut inh) | T cruzi growth-2 99 | T cruzi growth-3 98 | NIH3T3 tox inactive | 3T3 cytotox 2 80
Cc1ccc(C(O)(CO)CO)c(O)c1	none (no result: GASC1 inh, T cruzi growth-1)
O=C(Nc1ccc(F)cc1)N1CCCCN2[C@H](C1)[C@@H](c1ccc(-c3ccccc3F)cc1)[C@@H]2CO	none (no result: GASC1 inh, IDH1 mut inh)
Cc1noc(C)c1S(=O)(=O)Nc1ccc2c(c1)C(=O)N([C@H](C)CO)C[C@@H](C)[C@H](CN(C)Cc1ccc(C(=O)O)cc1)OCCCC[C@@H](C)O2	none (no result: IDH1 mut inh)
CC(=O)NC[C@@H]1[C@@H](c2ccc(C3=CCCCC3)cc2)[C@@H](CO)N1C(=O)NC(C)C	none (no result: IDH1 mut inh)
CC(=O)OC(CCCCCCCCCC(C)O)Cc1cc(O)cc(O)c1 (stereo unspecified)	none (no result: GASC1 inh, T cruzi growth-1)
CCN(CC(=O)Nc1ccccc1OC)S(=O)(=O)c1ccc(Cl)cc1	none (no result: GASC1 inh, T cruzi growth-1)
C[C@@H]1CN([C@H](C)CO)C(=O)Cc2cc(NC(=O)c3ccncc3)ccc2O[C@H]1CN(C)Cc1ccc(C(F)(F)F)cc1	T cruzi growth-1 106 | T cruzi growth-2 104 | T cruzi growth-3 inactive | NIH3T3 tox inactive | 3T3 cytotox 2 63
O=C(CSc1nnc(-c2cccs2)n1-c1cccc(C(F)(F)F)c1)c1ccc(F)cc1	none (no result: GASC1 inh, T cruzi growth-1)
CCn1c(SCC(N)=O)nnc1-c1ccncc1	none (no result: GASC1 inh, T cruzi growth-1)
COc1ccc(NC(=O)CN2CCN(C(=O)c3ccco3)CC2)cc1	none (no result: GASC1 inh, T cruzi growth-1)
CCC(=O)NC[C@H]1[C@H](c2ccc(-c3ccccc3)cc2)[C@H](CO)N1C(=O)C1CC1	none (no result: IDH1 mut inh)
COc1cc(-c2nnc(SCC(=O)c3cccc([N+](=O)[O-])c3)n2-c2ccccc2)cc(OC)c1OC	none (no result: GASC1 inh, T cruzi growth-1)
COCC(=O)Nc1ccc2c(c1)C(=O)N(C)C[C@@H](OC)[C@@H](C)CN(Cc1ccncc1)[C@@H](C)CO2	T cruzi growth-1 98 | T cruzi growth-2 inactive | T cruzi growth-3 inactive | NIH3T3 tox inactive | 3T3 cytotox 2 inactive
CS(=O)(=O)N(CC(=O)Nc1c(F)cccc1F)c1cc(Cl)c(Cl)cc1Cl	none (no result: GASC1 inh, T cruzi growth-1)
COc1ccc(NC=O)c(CS(=O)(=O)c2ccc(C)cc2)n1	none (no result: GASC1 inh, T cruzi growth-1)
CCN(CC(=O)Nc1ccccc1F)S(=O)(=O)c1ccc2ccccc2c1	none (no result: GASC1 inh, T cruzi growth-1)
Cc1cc(C(F)(F)F)nc(SCC(=O)Nc2ccc(Cl)cc2)n1	none (no result: GASC1 inh, T cruzi growth-1)
